Test results taken from PMC12818350 (Nature Biotechnology, 2025).
Non-standard residues stand in square brackets, D forms with d. No end group written: not given here.

Experiments:
HeLa cells = assay: Human cell toxicity assay; format: cell-based; conditions: MTT, 48 h, 32 and 3.2 µg ml−1, duplicate wells; three biologically independent replicates
Method in brief: (§1)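 Cells grown in DMEM with 10% FBS, penicillin–streptomycin, glutamine and nonessential amino acids, and seeded in exponential phase at 5,000 per well, 37 °C, 5% CO2. Compound added from a DMSO stock in phenol red-free DMEM (final DMSO 0.5% or 0.05%). Vehicle sets 100% viability; camptothecin 40 µg ml−1 sets 0%. MTT added for 4 h, solubilized overnight, A570 read, normalized to percentage survival.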

HEK239 cells = assay: Human cell toxicity assay; format: cell-based; conditions: MTT, 48 h, 32 and 3.2 µg ml−1, duplicate wells; three biologically independent replicates
Method in brief: as §1

S. aureus SH1000 [1] = assay: MIC assay; format: cell-based, Staphylococcus aureus
S. aureus ClpX = S. aureus ClpX (Staphylococcus aureus, UniProt Q2FXQ7); assay: Isothermal titration calorimetry; format: binding; conditions: 25 °C, ~30 μM His-ClpX, ~300 μM ligand
S. aureus SH1000 [2] = assay: Mutant isolation by direct plating; format: cell-based, Staphylococcus aureus; conditions: 8× MIC, ~1 × 10^7 cells per ml, LB, 30 °C, overnight

Sequence of S. aureus ClpX (Q2FXQ7 whole entry): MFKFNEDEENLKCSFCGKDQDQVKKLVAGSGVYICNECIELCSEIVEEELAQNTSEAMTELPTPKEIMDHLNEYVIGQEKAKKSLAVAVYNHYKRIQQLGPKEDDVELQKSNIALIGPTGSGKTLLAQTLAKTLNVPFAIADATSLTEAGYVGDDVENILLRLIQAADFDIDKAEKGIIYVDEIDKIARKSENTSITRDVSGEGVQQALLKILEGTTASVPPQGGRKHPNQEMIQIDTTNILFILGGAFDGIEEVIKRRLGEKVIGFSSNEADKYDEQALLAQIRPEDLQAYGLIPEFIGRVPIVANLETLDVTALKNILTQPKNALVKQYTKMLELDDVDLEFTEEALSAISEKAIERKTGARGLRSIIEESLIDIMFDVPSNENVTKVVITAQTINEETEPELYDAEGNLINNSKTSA

Q: With “[dT]PFYL (also: lariat or depsi (positions not given here)) [synBNP 27, trigintamicin]” as the substance, how does the “human cell toxicity (in words)” value (HeLa cells) read?
A: The value was “human cell cytotoxicity”.

Q: And the “human cell toxicity (in words)” value (HEK239 cells)?
A: The value was “human cell cytotoxicity”.

Q: And the “antibiotic activity after shifting the assay conditions to 37 °C (in words)” value (S. aureus SH1000 [1]; S. aureus, 37 °C instead of 30 °C)?
A: The value was “abolished”.

Q: What about the “antibiotic activity against S. aureus (in words)” value (S. aureus SH1000 [1]; resolved trigintamicin isomers after resynthesis, 30 °C) of the same substance?
A: The value was “showing antibiotic activity”.

Q: And the “binding to ClpX by ITC (in words)” value (S. aureus ClpX)?
A: Its value is “bound ClpX”.

Q: And the “resistant mutants by direct plating” value (S. aureus SH1000 [2])?
A: Its value is “generated resistant mutants”.
